From ChEMBL document CHEMBL5042480, “3CL Protease Inhibitors with an Electrophilic Arylketone Moiety as Anti-SARS-CoV-2 Agents” (J Med Chem, 2022)
Active and inactive are the calls of the source. No cut-off for these calls is given here.

What was measured:
[1] = Inhibition of recombinant C-terminal His-tagged SARS coronavirus 2 3CL protease using Boc-Abu-Tle-Leu-Gln-AMC as substrate incubated for 5 mins by Cheng-Prusoff equation analysis; parameters: species or system Severe acute respiratory syndrome coronavirus 2
In short: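 His-tagged 3CLpro (8 ng/μL final) was assayed in 50 mM MOPS pH 7.2 with 10 mM NaCl, 1 mM EDTA and 0.01% Triton X-100. Substrate was 50 μM final (about Km) and DMSO 4% final. Inhibitor and substrate were preincubated 5 min at 37 °C, then enzyme was added and fluorescence (ex 360/em 460 nm) read for 10 min. At least 11 concentrations were tested; IC50 came from nonlinear regression and Ki from Cheng–Prusoff. n = 3.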

SARS-CoV-2 = experiment: Antiviral activity against SARS coronavirus 2 infected in African green monkey Vero cells assessed as blockade of viral proliferation at 25 uM incubated for 48 hrs by cytopathic effect assay; format: functional, organism-based; details: Severe acute respiratory syndrome coronavirus 2
[2] = Inhibition of recombinant C-terminal His-tagged SARS coronavirus 1 3CL protease using Boc-Abu-Tle-Leu-Gln-AMC as substrate incubated for 5 mins by Cheng-Prusoff equation analysis; parameters: species or system Severe acute respiratory syndrome-related coronavirus
[3] = Competitive inhibition of recombinant C-terminal His-tagged SARS coronavirus 2 3CL protease using Boc-Abu-Tle-Leu-Gln-AMC as substrate incubated for 5 mins by plate reader analysis; parameters: species or system Severe acute respiratory syndrome coronavirus 2
In short: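 Competitive-inhibition kinetics: fluorogenic substrate at 15, 30, 45, 60 and 75 μM was combined with inhibitor at 0, 10, 20, 30, 40 and 50 nM, and product formation was monitored for 10 min. Data were analysed by Lineweaver–Burk plot and global fit to a competitive model. Three independent experiments were run.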

| Compound | Ki [1] | Activity (SARS-CoV-2) | Ki [2] | Ki [3] |
| --- | --- | --- | --- | --- |
| CC(C)C[C@H](NC(=O)c1nc2ccccc2[nH]1)C(=O)N[C@@H](C[C@@H]1CCNC1=O)C(=O)c1nc2ccccc2s1 | 32.1 nM | Active | – | – |
| CC(C)C[C@H](NC(=O)[C@@H](NC(=O)OCc1ccccc1)C(C)C)C(=O)N[C@@H](C[C@@H]1CCNC1=O)C(=O)c1nc2ccccc2s1 | 14.5 nM | Active | 4.1 nM | 19.8 nM |
